Experiments:
[1] = molecular target: T1, 5-hydroxytryptamine receptor 1A (Homo sapiens) (UniProt P08908); assay: Percent decrease in 5-hydroxytryptamine 1A receptor binding using 8-OH-DPAT; set-up: concentration or dose not given beside the values
T1 sequence (whole entry): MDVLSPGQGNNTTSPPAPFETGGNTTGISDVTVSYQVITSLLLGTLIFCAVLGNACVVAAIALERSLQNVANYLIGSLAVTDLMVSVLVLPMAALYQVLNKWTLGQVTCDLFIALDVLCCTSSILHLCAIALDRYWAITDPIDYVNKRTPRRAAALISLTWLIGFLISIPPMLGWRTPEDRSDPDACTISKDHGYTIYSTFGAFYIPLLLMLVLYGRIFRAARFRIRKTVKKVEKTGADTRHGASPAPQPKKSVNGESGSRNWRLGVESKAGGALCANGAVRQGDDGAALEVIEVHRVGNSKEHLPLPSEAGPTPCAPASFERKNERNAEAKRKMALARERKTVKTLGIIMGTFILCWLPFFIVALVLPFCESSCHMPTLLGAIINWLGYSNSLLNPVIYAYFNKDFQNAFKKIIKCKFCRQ
Outline: (§1)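 Preliminary screen of receptors isolated from rat or pig tissues, run with minor changes to standard procedures. Each compound was tested at a single fixed concentration for each receptor. The read-out was the percent decrease in binding of the named radioligand.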

[2] = molecular target: Serotonin 2 (5-HT2) receptor (Rattus norvegicus, UniProt P30994+P08909+P14842); assay: Binding affinity against 5-hydroxytryptamine 2 receptor in rat striatum using [3H]-RP62203; type: tissue-based
[3] = molecular target: T2, Adenosine receptor A1 (Homo sapiens) (UniProt P30542); assay: Percent decrease in Adenosine A1 receptor binding using CPDPX; set-up: scale not given: the % may be the effect or the level left
T2 sequence (whole entry): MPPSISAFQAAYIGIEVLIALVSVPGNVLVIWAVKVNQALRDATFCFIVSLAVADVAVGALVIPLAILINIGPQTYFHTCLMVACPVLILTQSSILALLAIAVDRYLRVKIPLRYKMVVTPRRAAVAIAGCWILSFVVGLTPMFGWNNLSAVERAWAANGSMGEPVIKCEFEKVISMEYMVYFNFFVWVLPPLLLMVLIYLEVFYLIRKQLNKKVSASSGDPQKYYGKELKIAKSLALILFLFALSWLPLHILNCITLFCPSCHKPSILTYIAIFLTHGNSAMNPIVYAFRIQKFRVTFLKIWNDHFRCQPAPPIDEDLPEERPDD

[4] = molecular target: Adrenergic receptor alpha-1 (Homo sapiens) (UniProt P35348+P25100+P35368); assay: Percent decrease in Alpha-1 adrenergic receptor binding using prazosin; type: protein assay; outline: as §1
[5] = molecular target: Angiotensin II receptor (Homo sapiens) (UniProt P30556+P50052); assay: Percent decrease of Angiotensin II receptor binding; type: protein assay; set-up: concentration or dose not given beside the values; outline: as §1
[6] = molecular target: D(1A) dopamine receptor (Rattus norvegicus, UniProt P18901); assay: Binding affinity against Dopamine receptor D1 of rat striatal receptor using [3H]SCH-23390
Chain of D(1A) dopamine receptor (P18901 whole entry): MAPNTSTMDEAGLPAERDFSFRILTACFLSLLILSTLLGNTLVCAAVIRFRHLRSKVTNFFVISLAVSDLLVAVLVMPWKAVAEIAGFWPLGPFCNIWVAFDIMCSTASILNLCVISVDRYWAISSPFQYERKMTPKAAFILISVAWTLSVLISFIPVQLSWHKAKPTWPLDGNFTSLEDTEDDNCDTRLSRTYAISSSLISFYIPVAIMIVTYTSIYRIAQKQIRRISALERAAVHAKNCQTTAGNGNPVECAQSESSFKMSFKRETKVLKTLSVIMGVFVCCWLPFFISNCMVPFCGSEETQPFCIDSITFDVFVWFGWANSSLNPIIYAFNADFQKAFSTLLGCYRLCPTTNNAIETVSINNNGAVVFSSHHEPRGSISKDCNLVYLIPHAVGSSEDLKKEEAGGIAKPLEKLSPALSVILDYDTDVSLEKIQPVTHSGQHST
Outline: (§2)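 Rat striatal receptor preparations were used, with [3H]SCH23390 for D1, [3H]spiperone for D2 and [3H]RP62203 for 5-HT2. Ki ([…]) was derived from competitive displacement of the radioligand, with n = 3–7.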

[7] = molecular target: D(2) dopamine receptor (Rattus norvegicus, UniProt P61169); assay: Binding affinity against Dopamine receptor D2 of rat striatal mambranes using [3H]spiperone; outline: as §2
Chain of D(2) dopamine receptor (P61169 whole entry): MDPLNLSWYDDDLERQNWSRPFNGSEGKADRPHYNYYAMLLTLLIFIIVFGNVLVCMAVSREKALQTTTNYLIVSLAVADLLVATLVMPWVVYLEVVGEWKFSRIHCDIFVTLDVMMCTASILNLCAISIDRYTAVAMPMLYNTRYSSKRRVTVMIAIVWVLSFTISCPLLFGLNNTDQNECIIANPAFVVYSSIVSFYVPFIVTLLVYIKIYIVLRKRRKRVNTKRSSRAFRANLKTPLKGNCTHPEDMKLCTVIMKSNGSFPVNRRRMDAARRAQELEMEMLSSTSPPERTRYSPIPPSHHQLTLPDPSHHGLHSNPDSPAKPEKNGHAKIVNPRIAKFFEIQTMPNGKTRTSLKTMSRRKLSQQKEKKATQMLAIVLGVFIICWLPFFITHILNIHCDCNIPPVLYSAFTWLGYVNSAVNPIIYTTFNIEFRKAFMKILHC

[8] = Percent decrease of Endothelin receptor binding using [125I]sarafotoxin; set-up: concentration or dose not given beside the values
[9] = molecular target: Glutamate [NMDA] receptor (Homo sapiens) (UniProt Q05586+Q12879+Q13224+O15399+O60391+Q14957+Q8TCU5); assay: Percent decrease of N-methyl-D-aspartate glutamate receptor binding using MK-801; type: protein-complex assay; set-up: concentration or dose not given beside the values; outline: as §1
[10] = % Decrease of Phorbol Diester Receptor -bound radioactivity using PDBU as a radioligand.; set-up: scale not given: the % may be the effect or the level left; outline: as §1
[11] = molecular target: T3, Glutamate receptor ionotropic AMPA (Homo sapiens) (UniProt P48058+P42263+P42262+P42261); assay: Percent decrease in Quisqualate receptor binding using AMPA; type: protein-complex assay; set-up: scale not given: the % may be the effect or the level left; outline: as §1
[12] = % Decrease of adenosine carrier-receptor -bound radioactivity using NBTI as a radioligand.; set-up: concentration or dose not given beside the values; outline: as §1
[13] = molecular target: D(1A) dopamine receptor (Rattus norvegicus) (UniProt P18901); assay: Percent decrease of Dopamine receptor D1 binding using SCH-23390; set-up: scale not given: the % may be the effect or the level left
Chain of D(1A) dopamine receptor (Rattus norvegicus) (P18901 whole entry, looked up): as the sequence (P18901 whole entry) above

[14] = molecular target: T3, Glutamate receptor ionotropic AMPA (Homo sapiens); assay: Percent decrease of Quisqualate receptor binding using AMPA; type: protein-complex assay; set-up: scale not given: the % may be the effect or the level left; outline: as §1

| Structure (SMILES) | Activity [1] [%] | Ki [2] [nM] | Activity [3] [%] | Decrease [4] [%] | Activity [5] [%] | Ki [6] [nM] | Ki [7] [nM] | Activity [8] [%] | Activity [9] [%] | Activity [10] [%] | Activity [11] [%] | Activity [12] [%] | Activity [13] [%] | Activity [14] [%] |
| --- | --- | --- | --- | --- | --- | --- | --- | --- | --- | --- | --- | --- | --- | --- |
| CN1CCc2ccccc2Cc2[nH]c3ccccc3c2CC1 | -72 | 20 | 5 | -97 | 6 | 0.08 | 6 | 0 | -18 | 0 | -3 | -14 | -99 |  |
| c1ccc2c3c([nH]c2c1)C1c2[nH]c4ccccc4c2CCN1CC3 | -25 |  |  | -88 | 0 |  |  | 1 | -52 | -15 |  | 1 |  | -1 |
| c1ccc2c(c1)CCN1CCc3c([nH]c4ccccc34)C21 (configuration not stated) | -12 |  |  | -82 | 0 |  |  | -1 | -33 | -6 |  | -29 |  | 3 |
| COc1cc2c(cc1OC)C1c3[nH]c4ccccc4c3CCN1CC2 (configuration not stated) | -21 |  |  | -94 | 6 |  |  | 0 | -14 | -9 |  | -17 |  | -1 |
